ChEMBL document CHEMBL2311393 (Bioorg Med Chem Lett, 2013)
The source made the active and inactive calls. The rule behind the calls is not given here.

Experiments:
SK-BR-3 = experiment: Antiproliferative activity against human SKBR3 cells; format: functional, cell-based
Procedure, shortened: (§1)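 Growth inhibition in SKBr3 (ER-negative, Her2-overexpressing) and MCF-7 (ER-positive) breast cancer cells, run per an earlier published protocol. Values are mean ± standard deviation of at least two separate experiments, each in triplicate.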

MCF7 [1] = experiment: Antiproliferative activity against human MCF7 cells; format: functional, cell-based; procedure, shortened: as §1
[2] = biological target: T1, Heat shock protein HSP90 (Homo sapiens) (UniProt P07900+P08238); experiment: Inhibition of Hsp90 in human MCF7 cells assessed as degradation of client protein Raf after 24 hrs by Western blot analysis; format: cell-based
Procedure, shortened: (§2)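 MCF-7 cells were treated with the compound across a concentration series. Cell lysates were then probed by western blot for the Hsp90 client proteins Raf and Akt, for Hsp90 itself, and for actin as a non-Hsp90-dependent control protein.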

MCF7 [3] = experiment: Effect on Hsp90 protein level in human MCF7 cells at 0.1 to 2.5 uM after 24 hrs by Western blot analysis; format: functional, cell-based; procedure, shortened: as §2
[4] = biological target: T1, Heat shock protein HSP90 (Homo sapiens); experiment: Inhibition of Hsp90 in human MCF7 cells assessed as degradation of client protein Akt after 24 hrs by Western blot analysis; format: cell-based; procedure, shortened: as §2

Row | IC50 (SK-BR-3) [nM] | IC50 (MCF7 [1]) [nM] | inhibition [2] | inhibition [4] | SMILES | Activity (MCF7 [3])
1 | 1300 | 2640 | – | – | CC(C)=CCc1cc(C(=O)Nc2cc3ccc(OCC4CCCN(C)C4)c(C)c3oc2=O)ccc1O (stereo not given) | –
2 | 310 | 320 | Dose-dependent effect | Dose-dependent effect | CC(C)=CCc1cc(C(=O)Nc2cc3ccc(OCCCNC45CC6CC(CC(C6)C4)C5)c(C)c3oc2=O)ccc1O | inactive
3 | 610 | 1560 | – | – | CC(C)=CCc1cc(C(=O)Nc2cc3ccc(OCCCNCCO)c(C)c3oc2=O)ccc1O | –
4 | 620 | 820 | – | – | CC(=O)Oc1ccc(C(=O)Nc2cc3ccc(OCC4CCCNC4)c(C)c3oc2=O)cc1CC=C(C)C (stereo not given) | –
5 | 720 | 990 | – | – | CC(C)=CCc1cc(C(=O)Nc2cc3ccc(OCCCN4CCCC4)c(C)c3oc2=O)ccc1O | –
6 | 1060 | 2820 | – | – | COC(=O)CNCCCOc1ccc2cc(NC(=O)c3ccc(O)c(CC=C(C)C)c3)c(=O)oc2c1C | –
7 | 660 | 950 | – | – | CC(C)=CCc1cc(C(=O)Nc2cc3ccc(OCCCNC(C)(C)C)c(C)c3oc2=O)ccc1O | –
8 | 880 | 1880 | – | – | CC(=O)Oc1ccc(C(=O)Nc2cc3ccc(OCC4CCN(C)C4)c(C)c3oc2=O)cc1CC=C(C)C (stereo not given) | –
9 | 660 | 1070 | – | – | CC(C)=CCc1cc(C(=O)Nc2cc3ccc(OCCCNC4CCCCC4)c(C)c3oc2=O)ccc1O | –
10 | 4900 | 6390 | – | – | CCN(CC)CCCOc1ccc2cc(NC(=O)c3ccc(O)c(CC=C(C)C)c3)c(=O)oc2c1C | –
11 | 1000 | 1450 | – | – | CC(C)=CCc1cc(C(=O)Nc2cc3ccc(OCCCN[C@H](C)c4ccccc4)c(C)c3oc2=O)ccc1O | –
12 | 960 | 1070 | – | – | CC(C)=CCc1cc(C(=O)Nc2cc3ccc(OCCCNC(C)(C)c4ccccc4)c(C)c3oc2=O)ccc1O | –
13 | > 50000 | > 50000 | – | – | CCCN(CCC)CCCOc1ccc2cc(NC(=O)c3ccc(O)c(CC=C(C)C)c3)c(=O)oc2c1C | –
14 | 10000 | – | – | – | CO[C@@H]1[C@@H](O)[C@@H](O)[C@H](Oc2ccc3cc(NC(=O)c4ccc(O)c(CC=C(C)C)c4)c(=O)oc3c2C)OC1(C)C | –
15 | 720 | 980 | – | – | CCNCCCOc1ccc2cc(NC(=O)c3ccc(O)c(CC=C(C)C)c3)c(=O)oc2c1C | –
16 | 640 | 710 | – | – | CC(=O)Oc1ccc(C(=O)Nc2cc3ccc(OCCC4CCCCN4)c(C)c3oc2=O)cc1CC=C(C)C (stereo not given) | –
17 | 1010 | 1200 | – | – | CC(C)=CCc1cc(C(=O)Nc2cc3ccc(OCCCN4CCN(C)CC4)c(C)c3oc2=O)ccc1O | –
18 | 880 | 1140 | – | – | CC(C)=CCc1cc(C(=O)Nc2cc3ccc(OCCCN(C)C(C)(C)C)c(C)c3oc2=O)ccc1O | –
19 | > 50000 | > 50000 | – | – | CC(C)=CCc1cc(C(=O)Nc2cc3ccc(OCCCNc4ccccc4)c(C)c3oc2=O)ccc1O | –
20 | 1030 | 1320 | – | – | CC(C)=CCc1cc(C(=O)Nc2cc3ccc(OCCCNCC(C)C)c(C)c3oc2=O)ccc1O | –

Row | IC50 (SK-BR-3) [nM] | IC50 (MCF7 [1]) [nM] | inhibition [2] | inhibition [4] | SMILES | Activity (MCF7 [3])
21 | 820 | 930 | – | – | CC(C)=CCc1cc(C(=O)Nc2cc3ccc(OCCCN4CCNCC4)c(C)c3oc2=O)ccc1O | –
22 | 920 | 1550 | – | – | CC(C)=CCc1cc(C(=O)Nc2cc3ccc(OCC4CCN(C)C4)c(C)c3oc2=O)ccc1O (stereo not given) | –
23 | 640 | 710 | – | – | CC(C)=CCc1cc(C(=O)Nc2cc3ccc(OCCC4CCCCN4)c(C)c3oc2=O)ccc1O (stereo not given) | –
24 | 990 | 980 | – | – | CCCNCCCOc1ccc2cc(NC(=O)c3ccc(O)c(CC=C(C)C)c3)c(=O)oc2c1C | –
25 | 770 | 1030 | – | – | CC(C)=CCc1cc(C(=O)Nc2cc3ccc(OCCCN[C@@H]4C[C@H]5CC[C@@H]4C5)c(C)c3oc2=O)ccc1O | –
26 | 730 | 2190 | – | – | CCN(C)CCCOc1ccc2cc(NC(=O)c3ccc(O)c(CC=C(C)C)c3)c(=O)oc2c1C | –
27 | > 50000 | > 50000 | – | – | CC(C)=CCc1cc(C(=O)Nc2cc3ccc(OCCCN4CCOCC4)c(C)c3oc2=O)ccc1O | –
28 | 750 | 740 | – | – | CC(C)=CCc1cc(C(=O)Nc2cc3ccc(OCCCNC(C)C)c(C)c3oc2=O)ccc1O | –
29 | 970 | 1080 | – | – | CC(C)=CCc1cc(C(=O)Nc2cc3ccc(OCCCN(C)C4CCCCC4)c(C)c3oc2=O)ccc1O | –
30 | > 50000 | > 50000 | – | – | CC(C)=CCc1cc(C(=O)Nc2cc3ccc(OCCCN4CCCCC4)c(C)c3oc2=O)ccc1O | –
31 | 740 | 1650 | – | – | CC(=O)Oc1ccc(C(=O)Nc2cc3ccc(OCC4CCCN(C)C4)c(C)c3oc2=O)cc1CC=C(C)C (stereo not given) | –
32 | 570 | 1050 | – | – | CC(C)=CCc1cc(C(=O)Nc2cc3ccc(OCCCN(C)C(C)C)c(C)c3oc2=O)ccc1O | –
33 | 10700 | 11500 | – | – | CC(C)=CCc1cc(C(=O)Nc2cc3ccc(OCCCN(C)Cc4ccccc4)c(C)c3oc2=O)ccc1O | –
34 | > 50000 | > 50000 | – | – | CC(C)=CCc1cc(C(=O)Nc2cc3ccc(OCCCN(C)c4ccccc4)c(C)c3oc2=O)ccc1O | –
35 | 470 | 910 | – | – | CC(C)=CCc1cc(C(=O)Nc2cc3ccc(OCCCNCc4ccccc4)c(C)c3oc2=O)ccc1O | –
36 | 600 | 790 | – | – | CC(C)=CCc1cc(C(=O)Nc2cc3ccc(OCC4CCCNC4)c(C)c3oc2=O)ccc1O (stereo not given) | –
37 | 7570 | 18100 | – | – | CC(C)=CCc1cc(C(=O)Nc2cc3ccc(OCCCNCC(=O)O)c(C)c3oc2=O)ccc1O | –
38 | 1600 | 1310 | – | – | CC(C)=CCc1cc(C(=O)Nc2cc3ccc(OCCCN(C(C)C)C(C)C)c(C)c3oc2=O)ccc1O | –
39 | 2290 | 1460 | – | – | CC(C)=CCc1cc(C(=O)Nc2cc3ccc(OCCCNCC(N)=O)c(C)c3oc2=O)ccc1O | –
